# Measured values reported in ChEMBL document CHEMBL1156826, “Multifunctional antioxidants for the treatment of age-related diseases” (J Med Chem, 2010).
# Active and inactive are the calls of the source. The calls are words filed in the database; no cut-off is given here.
# Tests used:
# [1] = Binding affinity to Fe(3+) ions assessed as percent parent peaks remaining by electrospray ionization mass spectrometry; parameters: concentration or dose not given beside the values
# How it was run: (§1)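 Metal ion stocks (1 mM in double-distilled water) were prepared from ammonium iron(II) sulfate, iron(III) nitrate, copper(I) chloride, copper(II) chloride, zinc chloride, magnesium chloride or calcium chloride. Each was mixed with compound at metal:compound ratios of 10:1, 1:1 and 1:10, keeping the final compound concentration at 50 μM.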
# [2] = Binding affinity to Zn(2+) ions assessed as percent parent peaks remaining by electrospray ionization mass spectrometry; parameters: concentration or dose not given beside the values; how it was run: as §1
# [3] = Binding affinity to Mg(2+) ions assessed as percent parent peaks remaining by electrospray ionization mass spectrometry; parameters: concentration or dose not given beside the values; how it was run: as §1
# [4] = Binding affinity to Fe(2+) ions assessed as percent parent peaks remaining by electrospray ionization mass spectrometry; parameters: concentration or dose not given beside the values; how it was run: as §1
# SRA1 [5] = experiment: Cytoprotection in human SRA1 cells assessed as protection against H2O2-induced cell death after 2 hrs by MTS assay; format: functional, cell-based
# How it was run: (§2)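 Cells are seeded at 1 × 10⁴ per well and pre-treated 1 hr in FBS-free medium with 100 μM compound, then given 1 mM H2O2, or 1 mM H2O2 plus 1 mM iron(II) chloride (Fenton), for 2 hr. After a PBS wash, MTS is added in blank medium for 1.5 hr at 37 °C and read at 490 nm. Results are normalized to cells without H2O2 (100%), mean ± SD of three experiments.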
# ARPE-19 [6] = experiment: Cytoprotection in human ARPE19 cells assessed as protection against Fenton's reagent-induced cell death after 2 hrs by MTS assay; format: functional, cell-based; how it was run: as §2
# [7] = Binding affinity to Ca(2+) ions assessed as percent parent peaks remaining by electrospray ionization mass spectrometry; parameters: concentration or dose not given beside the values; how it was run: as §1
# ARPE-19 [8] = experiment: Antioxidant activity in human […] cells assessed as inhibition of Fenton's reagent-induced reduction of cellular glutathione level after 2 hrs by DTNB method; format: functional, cell-based
# How it was run: (§3)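 Cells are pre-incubated 1 hr in FBS-free medium with 100 μM compound, then given 1 mM H2O2, or 1 mM H2O2 plus 1 mM iron(II) chloride (Fenton), for 2 hr. Cells are washed with PBS, scraped and homogenized; supernatant protein is measured by Bradford. Homogenate is deproteinized with 20% TCA, and GSH is read at 412 nm (DTNB). Values are nmol GSH/mg protein, normalized to unexposed cells (100%), in triplicate.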
# HAh [9] = experiment: Antioxidant activity in human HAh cells assessed as inhibition of Fenton's reagent-induced reduction of cellular glutathione level after 2 hrs by DTNB method; format: functional, cell-based; how it was run: as §3
# [10] = Binding affinity to Cu(2+) ions assessed as percent parent peaks remaining by electrospray ionization mass spectrometry; parameters: concentration or dose not given beside the values; how it was run: as §1
# SRA1 [11] = experiment: Cytoprotection in human SRA1 cells assessed as protection against Fenton's reagent-induced cell death after 2 hrs by MTS assay; format: functional, cell-based; how it was run: as §2
# SRA1 [12] = experiment: Antioxidant activity in human SRA1 cells assessed as inhibition of H2O2-induced reduction of cellular glutathione level after 2 hrs by DTNB method; format: functional, cell-based; how it was run: as §3
# [13] = Binding affinity to Cu(1+) ions assessed as percent parent peaks remaining by electrospray ionization mass spectrometry; parameters: concentration or dose not given beside the values; how it was run: as §1
# HAh [14] = experiment: Cytoprotection in human HAh cells assessed as protection against Fenton's reagent-induced cell death after 2 hrs by MTS assay; format: functional, cell-based; how it was run: as §2
# SRA1 [15] = experiment: Antioxidant activity in human SRA1 cells assessed as inhibition of Fenton's reagent-induced reduction of cellular glutathione level after 2 hrs by DTNB method; format: functional, cell-based; how it was run: as §3
Compound,Activity [1] [%],Activity [2] [%],Activity [3] [%],Activity [4] [%],Activity [7] [%],Activity [10] [%],Activity [13] [%],Activity (SRA1 [5]),Activity (ARPE-19 [6]),Activity (ARPE-19 [8]),Activity (HAh [9]),Activity (SRA1 [11]),Activity (SRA1 [12]),Activity (HAh [14]),Activity (SRA1 [15])
CN(C)S(=O)(=O)N1CCN(c2ncc(O)cn2)CC1,100,100,100,100,100,100,100,Active,Active,Active,Active,Active,Active,Active,
CN(C)S(=O)(=O)N1CCN(c2ncccn2)CC1,100,100,100,100,100,100,100,inactive,,,,,inactive,,
Cc1c(C)c2c(c(C)c1O)CCC(C)(C(=O)O)O2 (stereo unspecified),,,,,,,,Active,,,Active,,,,
COc1nc(N2CCN(S(=O)(=O)N(C)C)CC2)nc(OC)c1O,100,100,100,100,100,100,100,Active,Active,Active,Active,Active,Active,Active,

# Now from value to compound, other results behind:
Activity [1] [%],Activity [2] [%],Activity [3] [%],Activity [4] [%],Activity [7] [%],Activity [10] [%],Activity [13] [%],Compound,Activity (SRA1 [5]),Activity (ARPE-19 [6]),Activity (ARPE-19 [8]),Activity (HAh [9]),Activity (SRA1 [11]),Activity (SRA1 [12]),Activity (HAh [14]),Activity (SRA1 [15])
8.2,12.7,100,6.9,100,3,4.2,CN(C)S(=O)(=O)N1CC(=O)N(c2ncc(O)cn2)C(=O)C1,Active,Active,Active,Active,Active,Active,Active,Active
100,100,100,100,100,100,100,COc1cc(OC)nc(N2CCN(S(=O)(=O)N(C)C)CC2)n1,inactive,,,,,inactive,,
10,15.3,100,8.1,100,4.4,3.6,CN(C)S(=O)(=O)N1CC(=O)N(c2ncccn2)C(=O)C1,inactive,Active,Active,Active,,inactive,Active,Active
7.6,13.8,100,7.3,100,3.4,4.1,COc1cc(OC)nc(N2C(=O)CN(S(=O)(=O)N(C)C)CC2=O)n1,inactive,Active,Active,Active,,inactive,Active,Active
8.2,14.6,100,7.5,100,3.6,4,COc1nc(N2C(=O)CN(S(=O)(=O)N(C)C)CC2=O)nc(OC)c1O,Active,Active,Active,Active,Active,Active,Active,Active
